# KDM4C inh = inhibitors of human demethylase GASC-1 KDM4C; Q9H3R0; GST-KDM4C 2-372, H3K9me3 peptide, LANCE TR-FRET; inhibition, % at 12.5 µM; 96,000 tested, 0.15% active; AID 720574;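 active = mean replicate inhibition above about 25%, with at least 55% of replicates also reaching it, limit read from the data, passing the limit was not always enough; inconclusive = only one of those two conditions met; inactive = neither condition met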
# Target sequence (Q9H3R0 2-372 limits assumed): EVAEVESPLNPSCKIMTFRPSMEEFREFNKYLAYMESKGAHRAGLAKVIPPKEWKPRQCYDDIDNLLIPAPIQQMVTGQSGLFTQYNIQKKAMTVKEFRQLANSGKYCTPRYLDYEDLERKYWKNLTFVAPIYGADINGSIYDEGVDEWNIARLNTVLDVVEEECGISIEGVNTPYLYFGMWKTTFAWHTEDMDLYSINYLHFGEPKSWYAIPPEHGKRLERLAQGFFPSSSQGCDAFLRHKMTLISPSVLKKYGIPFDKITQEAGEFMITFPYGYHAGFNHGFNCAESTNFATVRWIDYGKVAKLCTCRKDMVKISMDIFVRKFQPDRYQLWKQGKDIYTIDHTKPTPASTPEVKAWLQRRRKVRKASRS
#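 Test system – GST-tagged GASC-1 (JMJD2C) catalytic fragment, aa 2-372 · Medium – HEPES buffer, pH 7.5, plus ascorbate · Reagent – H3K9me3 peptide with Fe(II)/2OG · Compound – one test concentration per compound · Timing – 30 min reaction, 60 min detection, RT · Technique – TR-FRET with Eu antibody and ULight streptavidin, EDTA stop · Read-out basis – inhibition from TR-FRET ratio decrease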
# T cruzi growth-1 = inhibitors of T. cruzi proliferation; T. cruzi beta-gal in NIH3T3, GalScreen luminescence, 90 h; inhibition, % at 8.34 µM; 77,000 tested, 5.9% active;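 active = mean inhibition above about 93%, with at least 55% of replicates each passing it, limit read from the data, passing the limit was not always enough; inconclusive = only one of those two conditions holds; inactive = neither condition holds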
# IDH1 mut inh = blocks human IDH1 R132H reductase activity; inhibition, % at 10 µM; O75874; diaphorase/resazurin fluorescence, 60 min; 70,000 tested, 0.18% active; in the data active = inhibition above about 34%; inconclusive = no clear call, values can overlap the other calls; inactive = below about 11%;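 note: 0% = DMSO and 100% = no enzyme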
# Target sequence (O75874 whole entry R132H): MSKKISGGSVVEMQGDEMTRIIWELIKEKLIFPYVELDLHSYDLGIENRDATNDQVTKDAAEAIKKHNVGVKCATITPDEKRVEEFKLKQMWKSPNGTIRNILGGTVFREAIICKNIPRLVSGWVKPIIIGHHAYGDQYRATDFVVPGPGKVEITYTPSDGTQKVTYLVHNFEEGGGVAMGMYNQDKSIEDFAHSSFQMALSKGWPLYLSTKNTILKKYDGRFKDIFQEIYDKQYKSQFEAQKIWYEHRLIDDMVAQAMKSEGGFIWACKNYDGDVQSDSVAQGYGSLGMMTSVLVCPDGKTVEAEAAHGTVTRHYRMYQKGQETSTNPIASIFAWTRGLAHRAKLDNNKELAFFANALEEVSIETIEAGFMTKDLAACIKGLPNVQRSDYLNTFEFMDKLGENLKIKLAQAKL
# Pf Dd2 growth = inhibitors of Plasmodium falciparum Dd2 growth; P. falciparum Dd2 growth, SYBR Green, 72 h; hits give low values; activity change, % at 10 µM; 94,000 tested, 2.3% active; in the data active = activity change below about -80%; inconclusive = no clear call, values can overlap the other calls
# T cruzi growth-2 = inhibitors of T. cruzi proliferation. inhibition, % at 8.35 µM. T. cruzi beta-gal in NIH3T3, GalScreen luminescence, 90 h. shares compounds with T cruzi growth-1. 5,600 tested, 72% active;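 active = mean replicate inhibition above about 95% and at least 55% of replicates individually reaching it, limit read from the data; inconclusive = only one of the two criteria is met; inactive = neither criterion is met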
# T cruzi growth-3 = Trypanosoma cruzi proliferation inhibition. shares compounds with T cruzi growth-1. T. cruzi beta-gal in NIH3T3, GalScreen luminescence, 90 h. 5,600 tested, 21% active. inhibition, % at 2.09 µM;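 active = mean inhibition above about 95%, with at least 55% of replicates also reaching it, limit read from the data; inconclusive = meets just one of the two conditions; inactive = meets neither condition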;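 note: plate controls were neutral control median for no effect and positive control median for full effect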
# NIH3T3 tox = cytotoxicity in mouse NIH/3T3 fibroblasts. shares compounds with T cruzi growth-1. NIH/3T3 viability, CellTiter-Glo ATP luminescence, 90 h. cytotoxicity (signal decrease), % at 8.35 µM. 5,600 tested, 14% active. AID 651742;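 active = mean signal decrease across replicates above about 35% based on untreated-well scatter, with enough replicates individually passing, limit read from the data; inconclusive = no rule stated though some were filed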;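 note: 0% = median of neutral control wells and 100% = median of positive control wells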
# 3T3 cytotox 2 = kills mouse NIH/3T3 fibroblasts | shares compounds with T cruzi growth-1 | NIH/3T3 viability, CellTiter-Glo ATP luminescence, 90 h | inhibition, % at 24.9 µM | 5,600 tested, 56% active | AID 651744;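 active = mean loss of cell viability signal at or above a set limit, and enough replicates individually reaching it; inconclusive = meets only the mean limit or only the replicate share; inactive = meets neither condition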;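 note: 0% = median of neutral control wells and 100% = median of positive control wells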
# * hit, by the source's call; ? = inconclusive; · = not tested or not shown. The list is not random: actives were taken first. Their share in the collection is about 5.9%.
SMILES,KDM4C inh,T cruzi growth-1,IDH1 mut inh,Pf Dd2 growth,T cruzi growth-2,T cruzi growth-3,NIH3T3 tox,3T3 cytotox 2
COc1ccc(NC(=O)Nc2cccc3c2O[C@@H](CN(C)Cc2ccc(Cl)c(Cl)c2)[C@@H](C)CN([C@@H](C)CO)C3=O)cc1,-2.1,121.7*,3.5,-53.0,99.5*,69.5,17.8,51.2*
CO[C@@H]1CN(C)C(=O)c2cc(NC(C)=O)ccc2OC[C@H](C)N(C(=O)CC2CC2)C[C@H]1C,0.0,-3.6,0.3,6.1,·,·,·,·
C[C@@H]1CCCCO[C@@H](CN(C)Cc2ccccc2)[C@@H](C)CN([C@H](C)CO)C(=O)c2cc(NC(=O)Nc3ccc(C(F)(F)F)cc3)ccc2O1,-0.4,?,·,31.6,89.4,115.3*,29.2,11.8
C[C@@H]1CCCCO[C@H](CN(C)S(=O)(=O)c2ccccc2)[C@H](C)CN([C@@H](C)CO)C(=O)c2cc(NC(=O)Nc3ccc(F)cc3)ccc2O1,-2.9,105.1*,·,-71.9,108.6*,65.8,-24.7,24.5
C[C@H](CO)N1C[C@H](C)[C@H](CN(C)Cc2ccc(C(F)(F)F)cc2)Oc2ccc(NC(=O)Cc3cn(C)c4ccccc34)cc2C1=O,-0.9,101.2,-1.7,-26.1,·,·,·,·
O=C(CSc1nnc(C2COc3ccccc3O2)n1-c1ccccc1)c1ccc([N+](=O)[O-])cc1 (stereo unspecified),·,·,-0.3,·,·,·,·,·
Cc1ccc(S(=O)(=O)Nc2ccc3c(c2)C(=O)N([C@@H](C)CO)C[C@H](C)[C@@H](CN(C)S(=O)(=O)c2ccc(Cl)cc2)OCCCC[C@@H](C)O3)cc1,-0.2,73.7,1.8,?,·,·,·,·
CC(C)CC#Cc1ccc([C@H]2[C@H]3CN(C(=O)c4ccc5c(c4)OCO5)CCCCN3[C@H]2CO)cc1,-0.3,113.3*,·,-34.8,100.9*,78.1,14.4,103.6*
O=C(CCCOc1ccc(Cl)cc1Cl)Nc1ccc2c(c1)C(=O)NC2=O,·,·,0.1,·,·,·,·,·
COc1cccc(S(=O)(=O)N2C[C@@H](O)COC[C@@H]3O[C@@H](CC(=O)N4CCOCC4)CC[C@H]32)c1,1.5,8.0,·,4.5,·,·,·,·
COc1ccc(C(=O)O[C@H]2CC(C)=CC[C@]3(C)[C@@H]2[C@](O)(C(C)C)C[C@@H]3O)cc1,·,·,-0.2,·,·,·,·,·
C[C@@H]1CCCCO[C@H](CN(C)C(=O)Nc2ccc(C(F)(F)F)cc2)[C@H](C)CN([C@H](C)CO)C(=O)c2cc(NS(=O)(=O)c3ccc(Cl)cc3)ccc2O1,-5.0,99.1*,0.8,-60.8,?,117.5*,27.5,17.8
COc1ccc(NC(=O)N(C)C[C@@H]2Oc3c(NC(=O)CCCCCC(=O)Nc4ccccc4N)cccc3C(=O)N([C@@H](C)CO)C[C@@H]2C)cc1,-0.4,·,-0.3,-61.0,·,·,·,·
C[C@@H]1CN([C@@H](C)CO)S(=O)(=O)c2ccc(/C=C/c3ccccc3)cc2O[C@H]1CN(C)C(=O)c1ccc2c(c1)OCO2,·,118.1*,4.1,-87.0*,105.0*,85.1,41.6*,58.7*
CN1C(=O)c2cc(NC(=O)Cc3cccs3)ccc2OC[C@H]2O[C@H](CC(=O)N[C@H]3CCN(Cc4ccccc4)C3)CC[C@@H]21,0.6,104.8*,·,·,?,65.9,-23.5,-46.5
COc1ccc(CNC(=O)c2cc3c(c(-c4cccc(-c5ccc(C#N)cc5)c4)n2)[C@@H](CCO)N([S@](=O)C(C)(C)C)C3)cc1,-2.2,98.2*,0.0,-52.8,110.7*,106.5*,21.3,37.9*
COc1cc(CN2C[C@@H]3N[C@H](C2)C3c2ccc(-c3cncnc3)cc2)cc(OC)c1 (stereo partly specified),1.0,·,·,-11.7,·,·,·,·
Cc1cc(C)c(NC(=O)C(C)N(c2ccccc2)S(C)(=O)=O)c(C)c1 (stereo unspecified),·,·,0.2,·,·,·,·,·
O=C(Nc1ccccc1)[C@@H]1[C@@H](CO)[C@@H]2Cn3c(cccc3=O)[C@H]1N2Cc1ccncc1,1.3,99.7*,·,2.3,?,12.6,-1.4,3.5
COc1cc2oc(-c3ccccc3)cc(=O)c2c(OC)c1OC,·,·,-0.6,·,·,·,·,·
CC(C)CC#Cc1ccc2c(c1)O[C@@H](CN(C)C(=O)C1CCCCC1)[C@@H](C)CN([C@H](C)CO)S2(=O)=O,-0.6,114.5*,·,-44.1,95.7*,116.1*,1.5,104.7*
O=C(Nc1ccccc1F)N1CCCCN2[C@H](CO)[C@H](c3ccc(C4=CCCC4)cc3)[C@@H]2C1,-1.7,109.9*,·,1.0,109.3*,62.1,-6.3,12.8
Cc1ccc(S(=O)(=O)Nc2ccc3c(c2)C(=O)N([C@@H](C)CO)C[C@H](C)[C@@H](CN(C)S(=O)(=O)c2ccc(F)cc2)OCCCC[C@H](C)O3)cc1,0.9,·,0.4,-79.2,·,·,·,·
N#C[C@H]1[C@@H](c2ccc(C3=CCCCC3)cc2)[C@@H](CO)N1C(=O)c1ccccn1,1.6,102.6*,·,-29.4,103.6*,117.0*,6.3,104.7*
C[C@H]1CCCCO[C@@H](CN(C)C(=O)Nc2ccc(F)cc2)[C@@H](C)CN([C@@H](C)CO)C(=O)c2cc(NC(=O)C3CCCCC3)ccc2O1,-3.1,72.2,-2.7,-63.5,·,·,·,·
SMILES,KDM4C inh,T cruzi growth-1,IDH1 mut inh,Pf Dd2 growth,T cruzi growth-2,T cruzi growth-3,NIH3T3 tox,3T3 cytotox 2
CNC[C@H]1Oc2cc(C#Cc3ccccc3OC)ccc2S(=O)(=O)N([C@H](C)CO)C[C@@H]1C,-5.0,101.4*,0.1,·,107.5*,85.9,20.4,104.3*
CN(C)CC#Cc1ccc([C@@H]2[C@@H](CO)N3CCCCN(S(=O)(=O)c4ccccc4F)C[C@H]23)cc1,2.4,111.0*,·,-4.5,97.9*,23.7,1.2,84.6*
CCOc1ccc(-n2c(SCC(=O)OC)nnc2-c2ccccc2)cc1,·,·,0.2,·,·,·,·,·
CCOC(=O)c1ccc(NC(=O)C(C)Sc2nc3ccccc3[nH]2)cc1 (stereo unspecified),·,·,0.0,·,·,·,·,·
C[C@H](CO)N1C[C@H](C)[C@H](CN(C)C(=O)NC2CCCCC2)OCCCC[C@H](C)Oc2ccc(N(C)C)cc2C1=O,10.1,110.8*,·,-51.8,51.6,20.3,-19.1,-36.9
C[C@@H]1CCCCO[C@@H](CN(C)Cc2ccc(C(F)(F)F)cc2)[C@@H](C)CN([C@@H](C)CO)C(=O)c2cc(N(C)C)ccc2O1,-1.6,96.7*,·,-16.2,103.5*,35.9,13.4,28.4*
CNC[C@H]1OCCCC[C@@H](C)Oc2ccc(NC(=O)Cc3ccccc3)cc2C(=O)N([C@@H](C)CO)C[C@H]1C,2.3,?,·,-0.7,-2.7,-2.7,-14.1,-36.3
C[C@H](CO)N1C[C@H](C)[C@H](CN(C)Cc2ccc(Cl)c(Cl)c2)Oc2c(NC(=O)Nc3ccc4c(c3)OCO4)cccc2C1=O,2.0,?,·,-30.2,101.1*,89.6,7.8,26.7*
CCOc1ccc(-n2c(SCC(=O)N3CCOCC3)nnc2-c2ccncc2)cc1,·,·,-0.1,·,·,·,·,·
Cc1ccc(-n2c(SCC(=O)Nc3sc4c(c3C#N)CCCC4)nnc2-c2ccccc2)cc1,·,·,-0.2,·,·,·,·,·
COc1ccc(C(=O)n2nc(-c3ccc(Cl)cc3)nc2NCc2ccco2)cc1OC,·,·,0.2,·,·,·,·,·

# Compound activity as filed in PubChem.
